Results taken from ChEMBL document CHEMBL5303300, “EUbOPEN Chemogenomics Library - Multiplex” (2023).
Values joined by “and” are separate entries in the source; they are usually repeats but may differ in a detail not shown here. Equal values may be shown once.

Tested on: U2OS
Assay: Multiplex assay against U2OS
Format: toxicity, cell-based
Conditions: human, number of replicates 2
Outline: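 Values for tubulin, mitochondrial-mass and membrane-permeability phenotypes are per cents of cells with healthy nuclei. These cells were identified by CellPathfinder machine-learning gating of live cells that had been stained at seeding with Hoechst33342, BioTracker Green Microtubule Cytoskeleton Dye, MitoTracker Red and Annexin V Alexa Fluor 680 and imaged on a CQ1 microscope at 37°C and 5% CO2 after compound addition. The gating first set Hoechst high-intensity objects apart from normal cells, then split normal cells into healthy, pyknosed or fragmented nuclei, and pyknosed cells into mitotic or apoptotic.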

[1] = 12 h, 1 µM, compound concentration 1 uM
[2] = 12 h, 10 µM, compound concentration 10 uM
[3] = 24 h, 1 µM, compound concentration 1 uM
[4] = 24 h, 10 µM, compound concentration 10 uM
[5] = 48 h, 1 µM, compound concentration 1 uM
[6] = 48 h, 10 µM, compound concentration 10 uM

## CN[C@@H]1CC[C@@H](c2ccc(Cl)c(Cl)c2)c2ccccc21.Cl
[1]
  Population Apoptotic (%): 66% and 62%
  Population Fragmented Nuclei (%): 4% and 9%
  Population Healthy Nuclei (%): 82% and 78%
  Population Hoechst High Intensity Objects (%): 0%
  Population Membrane Permeable-Phenotype (%): 4% and 9%
  Population Mitotic Cells (%): 33% and 37%
  Population Normal (%): 100%
  Population Pyknosed Nuclei (%): 13% and 12%
  Population Tubulin-Different-Phenotype (%): 52% and 43%
[2]
  Population Apoptotic (%): 83% and 60%
  Population Healthy Nuclei (%): 33% and 57%
  Population Hoechst High Intensity Objects (%): 0%
  Population Membrane Permeable-Phenotype (%): 30%
  Population Mitochondria Different-Phenotype (%): 53% and 50%
  Population Mitotic Cells (%): 16% and 40%
  Population Normal (%): 100%
  Population Pyknosed Nuclei (%): 30% and 32%
  Population Tubulin-Different-Phenotype (%): 84% and 73%
[3]
  Population Apoptotic (%): 60% and 71%
  Population Fragmented Nuclei (%): 1% and 7%
  Population Healthy Nuclei (%): 84% and 81%
  Population Hoechst High Intensity Objects (%): 0%
  Population Membrane Permeable-Phenotype (%): 2% and 1%
  Population Mitochondria Different-Phenotype (%): 6% and 1%
  Population Mitotic Cells (%): 39% and 28%
  Population Normal (%): 100%
  Population Pyknosed Nuclei (%): 14% and 10%
  Population Tubulin-Different-Phenotype (%): 63% and 33%
[4]
  Population Apoptotic (%): 90% and 75%
  Population Hoechst High Intensity Objects (%): 0%
  Population Membrane Permeable-Phenotype (%): 42% and 33%
  Population Mitochondria Different-Phenotype (%): 100% and 63%
  Population Mitotic Cells (%): 10% and 25%
  Population Normal (%): 100%
  Population Pyknosed Nuclei (%): 50% and 35%
  Population Tubulin-Different-Phenotype (%): 100% and 75%
[5]
  Population Apoptotic (%): 85% and 52%
  Population Fragmented Nuclei (%): 2%
  Population Healthy Nuclei (%): 85% and 76%
  Population Hoechst High Intensity Objects (%): 0%
  Population Membrane Permeable-Phenotype (%): 1%
  Population Mitochondria Different-Phenotype (%): 3% and 1%
  Population Normal (%): 99% and 100%
  Population Pyknosed Nuclei (%): 11% and 20%
  Population Tubulin-Different-Phenotype (%): 72% and 37%
[6]
  Population Apoptotic (%): 88% and 79%
  Population Fragmented Nuclei (%): 31% and 16%
  Population Hoechst High Intensity Objects (%): 0%
  Population Membrane Permeable-Phenotype (%): 40% and 45%
  Population Mitochondria Different-Phenotype (%): 60% and 65%
  Population Mitotic Cells (%): 11% and 20%
  Population Normal (%): 100%
  Population Pyknosed Nuclei (%): 57% and 37%
  Population Tubulin-Different-Phenotype (%): 100% and 74%

## CCn1c(-c2nonc2N)nc2cncc(C(=O)N3CC[C@H](N)C3)c21.Cl
[1]
  Population Apoptotic (%): 50% and 90%
  Population Fragmented Nuclei (%): 13% and 3%
  Population Healthy Nuclei (%): 73% and 87%
  Population Hoechst High Intensity Objects (%): 0%
  Population Membrane Permeable-Phenotype (%): 0% and 1%
  Population Mitochondria Different-Phenotype (%): 4% and 0%
  Population Normal (%): 100%
  Population Pyknosed Nuclei (%): 13% and 9%
  Population Tubulin-Different-Phenotype (%): 72% and 77%
[2]
  Population Apoptotic (%): 75% and 35%
  Population Healthy Nuclei (%): 69% and 78%
  Population Hoechst High Intensity Objects (%): 0%
  Population Membrane Permeable-Phenotype (%): 5% and 0%
  Population Mitochondria Different-Phenotype (%): 0%
  Population Mitotic Cells (%): 25% and 64%
  Population Normal (%): 100%
  Population Pyknosed Nuclei (%): 8% and 16%
  Population Tubulin-Different-Phenotype (%): 67% and 87%
[3]
  Population Apoptotic (%): 80% and 96%
  Population Fragmented Nuclei (%): 5% and 3%
  Population Healthy Nuclei (%): 80% and 87%
  Population Hoechst High Intensity Objects (%): 0%
  Population Membrane Permeable-Phenotype (%): 7% and 0%
  Population Mitochondria Different-Phenotype (%): 3% and 1%
  Population Normal (%): 100%
  Population Pyknosed Nuclei (%): 14% and 9%
  Population Tubulin-Different-Phenotype (%): 71% and 79%
[4]
  Population Apoptotic (%): 55% and 57%
  Population Fragmented Nuclei (%): 17% and 8%
  Population Healthy Nuclei (%): 67% and 77%
  Population Hoechst High Intensity Objects (%): 0%
  Population Membrane Permeable-Phenotype (%): 2% and 3%
  Population Mitochondria Different-Phenotype (%): 0% and 1%
  Population Mitotic Cells (%): 44% and 42%
  Population Normal (%): 100%
  Population Pyknosed Nuclei (%): 15% and 14%
  Population Tubulin-Different-Phenotype (%): 79% and 89%
[5]
  Population Apoptotic (%): 60% and 82%
  Population Healthy Nuclei (%): 71% and 89%
  Population Hoechst High Intensity Objects (%): 0%
  Population Membrane Permeable-Phenotype (%): 7% and 1%
  Population Mitochondria Different-Phenotype (%): 2% and 0%
  Population Mitotic Cells (%): 40% and 17%
  Population Normal (%): 100%
  Population Pyknosed Nuclei (%): 9% and 6%
  Population Tubulin-Different-Phenotype (%): 76% and 81%
[6]
  Population Apoptotic (%): 75% and 74%
  Population Fragmented Nuclei (%): 15% and 5%
  Population Healthy Nuclei (%): 69% and 79%
  Population Hoechst High Intensity Objects (%): 0%
  Population Membrane Permeable-Phenotype (%): 3% and 4%
  Population Mitochondria Different-Phenotype (%): 0%
  Population Mitotic Cells (%): 25%
  Population Normal (%): 100% and 99%
  Population Pyknosed Nuclei (%): 15%
  Population Tubulin-Different-Phenotype (%): 68% and 91%

## CC1=C(C)C(=O)C(C(C)(C)CC(=O)N(CCCCSC[C@H]2O[C@@H](n3cnc4c(N)ncnc43)[C@H](O)[C@@H]2O)Cc2cccc(-c3ccc(Cl)cc3)c2)=C(C)C1=O
[1]
  Population Apoptotic (%): 33% and 50%
  Population Fragmented Nuclei (%): 4% and 7%
  Population Healthy Nuclei (%): 85% and 72%
  Population Hoechst High Intensity Objects (%): 0%
  Population Membrane Permeable-Phenotype (%): 5% and 6%
  Population Mitochondria Different-Phenotype (%): 4% and 0%
  Population Mitotic Cells (%): 66% and 50%
  Population Normal (%): 99% and 100%
  Population Pyknosed Nuclei (%): 10% and 20%
  Population Tubulin-Different-Phenotype (%): 57% and 34%
[2]
  Population Apoptotic (%): 75% and 58%
  Population Fragmented Nuclei (%): 8% and 4%
  Population Healthy Nuclei (%): 69% and 79%
  Population Hoechst High Intensity Objects (%): 0%
  Population Membrane Permeable-Phenotype (%): 16% and 24%
  Population Mitochondria Different-Phenotype (%): 40% and 33%
  Population Mitotic Cells (%): 25% and 41%
  Population Normal (%): 100%
  Population Pyknosed Nuclei (%): 22% and 16%
  Population Tubulin-Different-Phenotype (%): 96% and 86%
[3]
  Population Apoptotic (%): 53% and 77%
  Population Fragmented Nuclei (%): 2% and 6%
  Population Healthy Nuclei (%): 89% and 77%
  Population Hoechst High Intensity Objects (%): 0%
  Population Membrane Permeable-Phenotype (%): 3% and 4%
  Population Mitochondria Different-Phenotype (%): 4% and 6%
  Population Mitotic Cells (%): 46% and 22%
  Population Normal (%): 99% and 100%
  Population Pyknosed Nuclei (%): 7% and 15%
  Population Tubulin-Different-Phenotype (%): 66% and 42%
[4]
  Population Apoptotic (%): 87% and 79%
  Population Healthy Nuclei (%): 53% and 70%
  Population Hoechst High Intensity Objects (%): 0%
  Population Membrane Permeable-Phenotype (%): 50% and 23%
  Population Mitochondria Different-Phenotype (%): 42% and 45%
  Population Mitotic Cells (%): 12% and 20%
  Population Normal (%): 100% and 99%
  Population Pyknosed Nuclei (%): 30% and 25%
  Population Tubulin-Different-Phenotype (%): 78% and 90%
[5]
  Population Apoptotic (%): 100% and 39%
  Population Fragmented Nuclei (%): 9% and 3%
  Population Healthy Nuclei (%): 77% and 89%
  Population Hoechst High Intensity Objects (%): 0%
  Population Membrane Permeable-Phenotype (%): 4% and 1%
  Population Mitochondria Different-Phenotype (%): 7% and 0%
  Population Normal (%): 100%
  Population Pyknosed Nuclei (%): 12% and 7%
  Population Tubulin-Different-Phenotype (%): 56% and 79%
[6]
  Population Apoptotic (%): 68% and 78%
  Population Healthy Nuclei (%): 32% and 66%
  Population Hoechst High Intensity Objects (%): 0%
  Population Membrane Permeable-Phenotype (%): 66% and 36%
  Population Mitochondria Different-Phenotype (%): 58% and 52%
  Population Mitotic Cells (%): 31% and 21%
  Population Normal (%): 100% and 99%
  Population Pyknosed Nuclei (%): 51% and 28%
  Population Tubulin-Different-Phenotype (%): 100% and 82%

## CN(C)CC#Cc1ccc2[nH]c3c(c2c1)-c1nc(N)ncc1CCC3
[1]
  Population Apoptotic (%): 100% and 38%
  Population Fragmented Nuclei (%): 30% and 13%
  Population Healthy Nuclei (%): 61% and 68%
  Population Hoechst High Intensity Objects (%): 3% and 0%
  Population Membrane Permeable-Phenotype (%): 5% and 1%
  Population Mitochondria Different-Phenotype (%): 2% and 1%
  Population Normal (%): 96% and 99%
  Population Pyknosed Nuclei (%): 7% and 17%
  Population Tubulin-Different-Phenotype (%): 61% and 84%
[2]
  Population Apoptotic (%): 50% and 17%
  Population Healthy Nuclei (%): 33% and 56%
  Population Hoechst High Intensity Objects (%): 0%
  Population Membrane Permeable-Phenotype (%): 10% and 5%
  Population Mitochondria Different-Phenotype (%): 0% and 4%
  Population Mitotic Cells (%): 50% and 82%
  Population Normal (%): 100% and 99%
  Population Tubulin-Different-Phenotype (%): 20% and 47%
[3]
  Population Apoptotic (%): 75% and 53%
  Population Fragmented Nuclei (%): 30% and 17%
  Population Healthy Nuclei (%): 57% and 58%
  Population Hoechst High Intensity Objects (%): 1% and 0%
  Population Membrane Permeable-Phenotype (%): 0% and 3%
  Population Mitochondria Different-Phenotype (%): 0% and 1%
  Population Mitotic Cells (%): 25% and 46%
  Population Normal (%): 98% and 99%
  Population Pyknosed Nuclei (%): 12% and 23%
  Population Tubulin-Different-Phenotype (%): 58% and 82%
[4]
  Population Apoptotic (%): 66% and 24%
  Population Healthy Nuclei (%): 31% and 39%
  Population Hoechst High Intensity Objects (%): 0%
  Population Membrane Permeable-Phenotype (%): 27% and 15%
  Population Mitochondria Different-Phenotype (%): 9% and 4%
  Population Mitotic Cells (%): 33% and 75%
  Population Normal (%): 100% and 99%
  Population Tubulin-Different-Phenotype (%): 45% and 49%
[5]
  Population Apoptotic (%): 45% and 69%
  Population Fragmented Nuclei (%): 37% and 13%
  Population Healthy Nuclei (%): 52% and 69%
  Population Hoechst High Intensity Objects (%): 0%
  Population Membrane Permeable-Phenotype (%): 7% and 3%
  Population Mitochondria Different-Phenotype (%): 5% and 0%
  Population Mitotic Cells (%): 54% and 30%
  Population Normal (%): 99% and 100%
  Population Pyknosed Nuclei (%): 11% and 17%
  Population Tubulin-Different-Phenotype (%): 67% and 77%
[6]
  Population Apoptotic (%): 50%
  Population Healthy Nuclei (%): 19% and 48%
  Population Hoechst High Intensity Objects (%): 0%
  Population Membrane Permeable-Phenotype (%): 20% and 28%
  Population Mitochondria Different-Phenotype (%): 0% and 2%
  Population Mitotic Cells (%): 50% and 49%
  Population Normal (%): 100% and 99%
  Population Tubulin-Different-Phenotype (%): 20% and 45%
